This is an account of results in ChEMBL document CHEMBL1157407, “Inhibitors of bacterial multidrug efflux pumps from the resin glycosides of Ipomoea murucoides” (2008).

Holding throughout (format): functional
The test system of experiment [1] is HeLa. As to the kind of experiment: Cytotoxicity against human HeLa cells after 72 hrs. To be noted: read-out: ED50 (the source's name). The method in brief: (§1)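 Cells grown in RPMI 1640 with 10% fetal bovine serum at 37 °C, 5% CO2, humidified. Log-phase cells treated in triplicate with test samples at 0.16–20 μg/mL for 72 h. Growth read by the NCI sulforhodamine method. ED50 is the dose inhibiting 50% of control growth, estimated from a semilog plot of concentration against percentage of viable cells.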

The subject of experiment [2] is Staphylococcus aureus. As to the kind of experiment: Antimicrobial activity against Staphylococcus aureus ATCC 25923. The method in brief:
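Broth microdilution MIC per NCCLS guidelines, at least in duplicate. Inoculum 5×10^5 cfu prepared in 0.9% saline against a McFarland standard. Cation-adjusted Mueller-Hinton broth with 20 mg/L Ca2+ and 10 mg/L Mg2+. Compounds dissolved in DMSO, then 2-fold serial dilutions, final 1–512 μg/mL; DMSO at most 3.125% v/v. MIC is the lowest concentration giving no visible growth.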

Experiment [3] concerns Staphylococcus aureus. As to the kind of experiment: Antimicrobial activity against methicillin-resistant Staphylococcus aureus XU212. The method in brief: (§2)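 Broth microdilution MIC per NCCLS guidelines, at least in duplicate, in cation-adjusted Mueller-Hinton broth (20 mg/L Ca2+, 10 mg/L Mg2+). Strains grown on nutrient agar first. Inoculum 5×10^5 cfu prepared in 0.9% saline against a McFarland standard. Compounds dissolved in DMSO, 2-fold serial dilutions, final 1–512 µg/mL (DMSO ≤3.125% v/v). MIC taken as lowest concentration with no visible growth.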

Experiment [4] concerns Staphylococcus aureus. As to the kind of experiment: Antimicrobial activity against epidemic methicillin-resistant Staphylococcus aureus 15 containing mecA gene. The method in brief:
as §2

For experiment [5], the system named is Staphylococcus aureus. As to the kind of experiment: Antimicrobial activity against multidrug-resistant Staphylococcus aureus over expressing NorA MDR efflux pump. The method in brief: as §2
In experiment [6] the test system is HEp-2. As to the kind of experiment: Cytotoxicity against human Hep2 cells after 72 hrs. To be noted: HEp-2, 72 h, read-out: ED50 (the source's name). The method in brief: as §1
The subject of experiment [7] is KB. As to the kind of experiment: Cytotoxicity against human KB cells after 72 hrs. To be noted: read-out: ED50 (the source's name). Summed up:
as §1

≈ marks a conversion by molar mass, not a printed value.

As to `CCCCC[C@H]1CCCCCCCCCC(=O)O[C@H]2[C@H](O[C@H]3[C@H](O1)O[C@H](C)[C@H](O)[C@@H]3O)O[C@@H](C)[C@H](O[C@@H]1O[C@@H](C)[C@H](O[C@@H]3O[C@@H](C)[C@H](OC(=O)[C@@H](C)CC)[C@@H](O)[C@H]3O)[C@@H](O[C@@H]3O[C@@H](C)[C@H](O)[C@@H](O)[C@H]3O)[C@H]1OC(=O)[C@@H](C)CC)[C@H]2O` [MURUCOIDIN III], the EC50 in experiment [1] is > 20 µg/mL; in experiment [6], 10.7 µg/mL (≈ 9.28 µM); in experiment [7], 15.4 µg/mL (≈ 13.4 µM). For the same compound, the MIC in experiment [2], in experiment [3], in experiment [4] and in experiment [5] was > 512 µg/mL each time.
Regarding `CCCCC[C@H]1CCCCCCCCCC(=O)O[C@H]2[C@H](O[C@H]3[C@H](O1)O[C@H](C)[C@H](O)[C@@H]3O)O[C@@H](C)[C@H](O[C@@H]1O[C@@H](C)[C@H](O[C@@H]3O[C@@H](C)[C@H](OC(=O)C(C)C)[C@@H](O)[C@H]3O)[C@@H](O[C@@H]3O[C@@H](C)[C@H](O)[C@@H](O)[C@H]3O)[C@H]1OC(=O)[C@@H](C)CC)[C@H]2O` [MURUCOIDIN II], the values for the EC50 in experiment [1], in experiment [6] and in experiment [7] were 16 µg/mL (≈ 14 µM), > 20 µg/mL and > 20 µg/mL, respectively. The MIC in experiment [2], in experiment [3], in experiment [4] and in experiment [5] was > 512 µg/mL each time.
Take `CCCCC[C@H]1CCCCCCCCCC(=O)O[C@H]2[C@H](O[C@H]3[C@H](O1)O[C@H](C)[C@H](O)[C@@H]3O)O[C@@H](C)[C@H](O[C@@H]1O[C@@H](C)[C@H](O[C@@H]3O[C@@H](C)[C@H](OC(=O)[C@@H](C)CC)[C@@H](O)[C@H]3O)[C@@H](O[C@@H]3O[C@H](CO)[C@@H](O)[C@H](O)[C@H]3O)[C@H]1OC(=O)[C@@H](C)CC)[C@H]2O` [MURUCOIDIN IV]: the EC50 in experiment [1] is > 20 µg/mL; in experiment [6], 4 µg/mL (≈ 3.42 µM); in experiment [7] it was 15 µg/mL (≈ 12.8 µM). Besides, the MIC in experiment [2], in experiment [3], in experiment [4] and in experiment [5] was > 512 µg/mL throughout.
With `CCCCC[C@H]1CCCCCCCCCC(=O)O[C@H]2[C@@H](O)[C@H](O[C@H]3[C@H](O1)O[C@H](C)[C@H](O)[C@@H]3O)O[C@@H](C)[C@@H]2O[C@@H]1O[C@@H](C)[C@H](O[C@@H]2O[C@@H](C)[C@H](OC(=O)C(C)C)[C@@H](O)[C@H]2O)[C@@H](O[C@@H]2O[C@@H](C)[C@H](O)[C@@H](O)[C@H]2O)[C@H]1OC(=O)[C@@H](C)CC` [MURUCOIDIN IX], the EC50 is 12.4 µg/mL (≈ 10.9 µM) in experiment [1], 10.2 µg/mL (≈ 8.95 µM) in experiment [6] and > 20 µg/mL in experiment [7]. For the same compound, the MIC in experiment [2], in experiment [3], in experiment [4] and in experiment [5] was > 512 µg/mL each time.
As for `CCCCC[C@H]1CCCCCCCCCC(=O)O[C@H]2[C@H](O[C@H]3[C@H](O1)O[C@H](C)[C@H](O)[C@@H]3O)O[C@@H](C)[C@H](O[C@@H]1O[C@@H](C)[C@H](O[C@@H]3O[C@@H](C)[C@H](O)[C@@H](O)[C@H]3O)[C@@H](O[C@@H]3O[C@@H](C)[C@H](O)[C@@H](O)[C@H]3O)[C@H]1OC(=O)[C@@H](C)CC)[C@H]2O` [MURUCOIDIN I], the EC50 in experiment [1], in experiment [6] and in experiment [7] was > 20 µg/mL each time. The MIC in experiment [2] was > 512 µg/mL; in experiment [3] it was 512 µg/mL (≈ 479 µM); in experiment [4], 256 µg/mL (≈ 239 µM); in experiment [5], 32 µg/mL (≈ 29.9 µM).
Consider `CCCCC[C@H]1CCCCCCCCCC(=O)O[C@H]2[C@H](O[C@H]3[C@H](O1)O[C@H](CO)[C@@H](O)[C@@H]3O)O[C@@H](C)[C@H](O[C@@H]1O[C@@H](C)[C@H](O[C@@H]3O[C@@H](C)[C@H](OC(=O)[C@@H](C)CC)[C@@H](O)[C@H]3O)[C@@H](O[C@@H]3O[C@@H](C)[C@H](O)[C@@H](O)[C@H]3O)[C@H]1OC(=O)[C@@H](C)CC)[C@H]2O` [MURUCOIDIN VIII], for which the figures for the EC50 in experiment [1], in experiment [6] and in experiment [7] were 16.4 µg/mL (≈ 14 µM), 14.2 µg/mL (≈ 12.1 µM) and 17.9 µg/mL (≈ 15.3 µM), respectively. Further, the MIC in experiment [2], in experiment [3], in experiment [4] and in experiment [5] was > 512 µg/mL each time.
For `CCCCC[C@H]1CCCCCCCCCC(=O)O[C@H]2[C@H](O[C@H]3[C@H](O1)O[C@H](CO)[C@@H](O)[C@@H]3O)O[C@@H](C)[C@H](O[C@@H]1O[C@@H](C)[C@H](O[C@@H]3O[C@@H](C)[C@H](OC(=O)C(C)C)[C@@H](O)[C@H]3O)[C@@H](O[C@@H]3O[C@@H](C)[C@H](O)[C@@H](O)[C@H]3O)[C@H]1OC(=O)[C@@H](C)CC)[C@H]2O` [MURUCOIDIN VII], the EC50 in experiment [1], in experiment [6] and in experiment [7] was > 20 µg/mL in each case. In addition, the MIC was > 512 µg/mL in experiment [2], 512 µg/mL (≈ 443 µM) in experiment [3], 256 µg/mL (≈ 222 µM) in experiment [4] and 32 µg/mL (≈ 27.7 µM) in experiment [5].
For the compound `CCCCCCCCCCCC(=O)O[C@H]1[C@H](O[C@@H]2[C@H]3OC(=O)CCCCCCCCC[C@H](CCCCC)O[C@@H]4O[C@H](CO)[C@@H](O)[C@H](O)[C@H]4O[C@H](O[C@H]2C)[C@@H]3O)O[C@@H](C)[C@H](O[C@@H]2O[C@@H](C)[C@H](OC(=O)[C@@H](C)CC)[C@@H](O)[C@H]2O)[C@H]1O[C@@H]1O[C@@H](C)[C@H](O)[C@@H](O)[C@H]1O` [MURUCOIDIN VI], the EC50 in experiment [1], in experiment [6] and in experiment [7] was > 20 µg/mL each time. Further, the MIC in experiment [2] is > 512 µg/mL; in experiment [3] it was 512 µg/mL (≈ 404 µM); in experiment [4] it was 256 µg/mL (≈ 202 µM); in experiment [5], 32 µg/mL (≈ 25.2 µM).
Consider `CCCCC[C@H]1CCCCCCCCCC(=O)O[C@H]2[C@@H](O)[C@H](O[C@H]3[C@H](O1)O[C@H](C)[C@H](O)[C@@H]3O)O[C@@H](C)[C@@H]2O[C@@H]1O[C@@H](C)[C@H](O[C@@H]2O[C@@H](C)[C@H](OC(=O)[C@@H](C)CC)[C@@H](O)[C@H]2O)[C@@H](O[C@@H]2O[C@H](CO)[C@@H](O)[C@H](O)[C@H]2O)[C@H]1OC(=O)[C@@H](C)CC` [MURUCOIDIN V], for which the results for the EC50 in experiment [1], in experiment [6] and in experiment [7] were 13.2 µg/mL (≈ 11.3 µM), > 20 µg/mL and > 20 µg/mL, respectively. Besides, the MIC in experiment [2] is > 512 µg/mL; in experiment [3] it was 256 µg/mL (≈ 219 µM); in experiment [4], 128 µg/mL (≈ 109 µM); in experiment [5], 64 µg/mL (≈ 54.7 µM).
As for `CCCCCCCCCCCC(=O)O[C@H]1[C@H](O[C@@H]2[C@H]3OC(=O)CCCCCCCCC[C@H](CCCCC)O[C@@H]4O[C@H](C)[C@H](O)[C@H](O)[C@H]4O[C@H](O[C@H]2C)[C@@H]3O)O[C@@H](C)[C@H](O[C@@H]2O[C@@H](C)[C@H](OC(=O)[C@@H](C)CC)[C@@H](O)[C@H]2O)[C@H]1O[C@@H]1O[C@H](CO)[C@@H](O)[C@H](O)[C@H]1O` [MURUCOIDIN XI], the figures for the EC50 in experiment [1], in experiment [6] and in experiment [7] were > 20 µg/mL, > 20 µg/mL and 12.1 µg/mL (≈ 9.55 µM), respectively. Further, the MIC in experiment [2], in experiment [3], in experiment [4] and in experiment [5] was > 512 µg/mL each time.
Take `CCCCC[C@H]1CCCCCCCCCC(=O)O[C@H]2[C@@H](O)[C@H](O[C@H]3[C@H](O1)O[C@H](C)[C@H](O)[C@@H]3O)O[C@@H](C)[C@@H]2O[C@@H]1O[C@@H](C)[C@H](O[C@@H]2O[C@@H](C)[C@H](OC(=O)[C@@H](C)CC)[C@@H](O)[C@H]2O)[C@@H](O[C@@H]2O[C@@H](C)[C@H](O)[C@@H](O)[C@H]2O)[C@H]1OC(=O)CCCCCC[C@H](O)CCCC` [MURUCOIDIN X]: the EC50 in experiment [1] was > 20 µg/mL; in experiment [6] it was > 20 µg/mL; in experiment [7], 15.7 µg/mL (≈ 12.4 µM). The MIC in experiment [2], in experiment [3], in experiment [4] and in experiment [5] was > 512 µg/mL throughout.
For the compound `CCn1cc(C(=O)O)c(=O)c2cc(F)c(N3CCNCC3)cc21` [NORFLOXACIN], the MIC in experiment [2] is > 512 µg/mL; in experiment [3], 512 µg/mL (≈ 1600 µM); in experiment [4] it was 256 µg/mL (≈ 802 µM); in experiment [5], 32 µg/mL (≈ 100 µM). Also, the EC50 in experiment [6] is > 20 µg/mL.
For `COC(=O)[C@H]1[C@H]2C[C@@H]3c4[nH]c5cc(OC)ccc5c4CCN3C[C@H]2C[C@@H](OC(=O)c2cc(OC)c(OC)c(OC)c2)[C@@H]1OC` [RESERPINE], the EC50 in experiment [6] is > 20 µg/mL.
In the case of `CN(C)[C@@H]1C(O)=C(C(N)=O)C(=O)[C@@]2(O)C(O)=C3C(=O)c4c(O)cccc4[C@@](C)(O)[C@H]3C[C@@H]12` [TETRACYCLINE], the MIC in experiment [2] was > 512 µg/mL; in experiment [3] it was 512 µg/mL (≈ 1150 µM); in experiment [4], 256 µg/mL (≈ 576 µM); in experiment [5], 32 µg/mL (≈ 72 µM).
Take `CC[C@]1(O)C[C@@H]2CN(CCc3c([nH]c4ccccc34)[C@@](C(=O)OC)(c3cc4c(cc3OC)N(C)[C@H]3[C@@](O)(C(=O)OC)[C@H](OC(C)=O)[C@]5(CC)C=CCN6CC[C@]43[C@@H]65)C2)C1` [VINBLASTINE]: the EC50 in experiment [1], in experiment [6] and in experiment [7] was > 20 µg/mL each time.

As usually defined, the MIC is the lowest concentration found to suppress growth. A low value points to greater potency.
